Measured values taken from ChEMBL document CHEMBL3351949, “Substituted dithiazole piperazine benzamides as novel amyloid beta peptide reducing agents” (Bioorg Med Chem Lett, 2014).
Active and inactive are the calls of the source. No cut-off for these calls is given here.

Tests used:
CHO [1] = test: Toxicity against CHO cells assessed as induction of cell death at 10 uM by LDH release assay; assay type: cell-based, Cricetulus griseus; settings: chinese hamster
Outline: (§1)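 Cytotoxicity in CHO cells measured by lactate dehydrogenase release and by MTT reduction. n=4 per group; ANOVA followed by Dunnett's post-hoc test.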

[2] = molecular target: Amyloid-beta precursor protein (Homo sapiens) (UniProt P05067); test: Reduction in wild type APP751 (unknown origin) expressed in CHO cells at 10 uM after 48 hrs by immunoblotting method relative to untreated control; assay type: cell-based
Outline: (§2)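 CHO cells stably expressing APP751wt (7WD10) treated 48 h, duplicate wells, DMSO as control. Conditioned medium centrifuged and immunoprecipitated overnight with Ab9 (Aβ 1–16). Aβ detected by SDS-PAGE immunoblot with 6E10/82E1 and ECL, signals quantified by densitometry. Dose-response n=4; ANOVA with Dunnett's post-hoc test.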

CHO [3] = test: Toxicity against CHO cells assessed as induction of cell death up to 1 uM by LDH release assay; assay type: cell-based, Cricetulus griseus; settings: chinese hamster; outline: as §1
[4] = molecular target: Amyloid-beta precursor protein (Homo sapiens) (UniProt P05067); test: Reduction in wild type APP751 (unknown origin) expressed in CHO cells assessed as increase in secreted APPbeta at 50 nM to 10 uM after 48 hrs by immunoblotting method relative to untreated control; assay type: cell-based
Outline: (§3)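 48 h treatment of APP751wt-expressing CHO (7WD10) cells, DMSO control. Conditioned medium immunoblotted for sAPPα (6E10), sAPPβ (anti-sAPPβ-wt rabbit IgG) and total sAPP (63G). Detection by ECL, densitometric quantification.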

[5] = molecular target: Amyloid-beta precursor protein (Homo sapiens) (UniProt P05067); test: Reduction in wild type APP751 (unknown origin) expressed in CHO cells assessed as increase in secreted APPalpha at 50 nM to 10 uM after 48 hrs by immunoblotting method; assay type: cell-based; design: scale not given: the % may be the effect or the level left; outline: as §3
[6] = molecular target: Amyloid-beta precursor protein (Homo sapiens) (UniProt P05067); test: Reduction in wild type APP751 (unknown origin) expressed in CHO cells assessed as increase in c-terminal fragments at 50 nM to 10 uM after 48 hrs by immunoblotting method relative to untreated control; assay type: cell-based
Outline: (§4)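 7WD10 CHO cells (APP751wt) treated 48 h versus DMSO controls. Cells lysed in buffer with protease inhibitors. Full-length APP and C-terminal fragments detected with CT15 antibody by SDS-PAGE immunoblot and ECL, quantified by densitometry. n=4; ANOVA with Dunnett's test.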

[7] = molecular target: Amyloid-beta precursor protein (Homo sapiens) (UniProt P05067); test: Reduction in wild type APP751 (unknown origin) expressed in CHO cells assessed as increase in secreted APPalpha at 50 nM to 10 uM after 48 hrs by immunoblotting method relative to untreated control; assay type: cell-based; outline: as §3
CHO [8] = test: Toxicity against CHO cells assessed as induction of cell death up to 1 uM by MTT assay; assay type: cell-based, Cricetulus griseus; settings: chinese hamster; outline: as §1
[9] = molecular target: Amyloid-beta precursor protein (Homo sapiens) (UniProt P05067); test: Reduction in wild type APP751 (unknown origin) expressed in CHO cells assessed as increase in beta c-terminal fragments at 50 nM to 10 uM after 48 hrs by immunoblotting method; assay type: cell-based; outline: as §4
[10] = molecular target: Amyloid-beta precursor protein (Homo sapiens) (UniProt P05067); test: Reduction in wild type APP751 (unknown origin) expressed in CHO cells at 1 uM after 48 hrs by immunoblotting method relative to untreated control; assay type: cell-based; outline: as §2
[11] = molecular target: Amyloid-beta precursor protein (Homo sapiens) (UniProt P05067); test: Reduction in wild type APP751 (unknown origin) expressed in CHO cells assessed as increase in full length APP level at 50 nM to 10 uM after 48 hrs by immunoblotting method; assay type: cell-based; outline: as §4
[12] = Drug level in brain of APP/PS1 double transgenic APdeltaE9 mouse 4 mg/kg, iv measured after 10 mins; assay type: ADME, organism-based; design: dose 4 mg/kg, route intravenous; settings: read-out: Drug uptake
Outline: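 Mice given 4 mg/kg by intravenous injection; compound level measured in brain over time after dosing (about 10–20 min window).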

[13] = Half life in brain of APP/PS1 double transgenic APdeltaE9 mouse 4 mg/kg, iv; assay type: ADME, organism-based; design: dose 4 mg/kg, route intravenous
[14] = molecular target: Amyloid-beta precursor protein (Homo sapiens) (UniProt P05067); test: Reduction in wild type APP751 (unknown origin) expressed in CHO cells at 1 uM after 48 hrs by immunoblotting method; assay type: cell-based; outline: as §2
[15] = molecular target: Amyloid-beta precursor protein (Homo sapiens) (UniProt P05067); test: Reduction in wild type APP751 (unknown origin) expressed in CHO cells assessed as increase in alpha c-terminal fragments at 50 nM to 10 uM after 48 hrs by immunoblotting method relative to untreated control; assay type: cell-based; outline: as §4
Mus musculus = test: Reduction in amyloid plaque numbers in APP/PS1 double transgenic APdeltaE9 mouse 0.5 mg/kg, ip dosed daily for 60 days starting from 4 to 6 months of age; assay type: functional; settings: 1440 h, route intraperitoneal
Outline: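 APP/PS1 double transgenic (APΔE9) mice dosed i.p. daily, 0.5 mg/kg body wt., from 4- to 6-months of age for 60 days. Amyloid plaque numbers counted in brain sections (cortex and hippocampus) versus vehicle-treated mice.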

[16] = molecular target: Amyloid-beta precursor protein (Homo sapiens) (UniProt P05067); test: Reduction in wild type APP751 (unknown origin) expressed in CHO cells at 500 nM after 48 hrs by immunoblotting method relative to untreated control; assay type: cell-based; outline: as §2
CHO [17] = test: Toxicity against CHO cells assessed as induction of cell death at 10 uM by MTT assay; assay type: cell-based, Cricetulus griseus; settings: chinese hamster; outline: as §1
N2a = test: Reduction in […] APP695 Sweden mutant (unknown origin) expressed in N2a cells by immunoblotting method; assay type: cell-based; settings: Homo sapiens
Outline: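 Neuro-2a cells stably expressing APP695swe treated at 1.0 μM. Aβ immunoprecipitated from conditioned medium with Ab9 antibody (Aβ 1–16) and detected by immunoblot with 6E10/82E1 mixture.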

[18] = molecular target: Amyloid-beta precursor protein (Homo sapiens) (UniProt P05067); test: Reduction in wild type APP751 (unknown origin) expressed in CHO cells at 100 nM after 48 hrs by immunoblotting method relative to untreated control; assay type: cell-based; outline: as §2
[19] = molecular target: Amyloid-beta precursor protein (Homo sapiens) (UniProt P05067); test: Reduction in wild type APP751 (unknown origin) expressed in CHO cells at 50 nM after 48 hrs by immunoblotting method relative to untreated control; assay type: cell-based; outline: as §2
[20] = molecular target: Amyloid-beta precursor protein (Homo sapiens) (UniProt P05067); test: Reduction in wild type APP751 (unknown origin) expressed in CHO cells assessed as increase in alpha c-terminal fragments at 50 nM to 10 uM after 48 hrs by immunoblotting method; assay type: cell-based; design: scale not given: the % may be the effect or the level left; outline: as §4

Sequence of Amyloid-beta precursor protein (Homo sapiens) (P05067 whole entry, the tested form may be a part): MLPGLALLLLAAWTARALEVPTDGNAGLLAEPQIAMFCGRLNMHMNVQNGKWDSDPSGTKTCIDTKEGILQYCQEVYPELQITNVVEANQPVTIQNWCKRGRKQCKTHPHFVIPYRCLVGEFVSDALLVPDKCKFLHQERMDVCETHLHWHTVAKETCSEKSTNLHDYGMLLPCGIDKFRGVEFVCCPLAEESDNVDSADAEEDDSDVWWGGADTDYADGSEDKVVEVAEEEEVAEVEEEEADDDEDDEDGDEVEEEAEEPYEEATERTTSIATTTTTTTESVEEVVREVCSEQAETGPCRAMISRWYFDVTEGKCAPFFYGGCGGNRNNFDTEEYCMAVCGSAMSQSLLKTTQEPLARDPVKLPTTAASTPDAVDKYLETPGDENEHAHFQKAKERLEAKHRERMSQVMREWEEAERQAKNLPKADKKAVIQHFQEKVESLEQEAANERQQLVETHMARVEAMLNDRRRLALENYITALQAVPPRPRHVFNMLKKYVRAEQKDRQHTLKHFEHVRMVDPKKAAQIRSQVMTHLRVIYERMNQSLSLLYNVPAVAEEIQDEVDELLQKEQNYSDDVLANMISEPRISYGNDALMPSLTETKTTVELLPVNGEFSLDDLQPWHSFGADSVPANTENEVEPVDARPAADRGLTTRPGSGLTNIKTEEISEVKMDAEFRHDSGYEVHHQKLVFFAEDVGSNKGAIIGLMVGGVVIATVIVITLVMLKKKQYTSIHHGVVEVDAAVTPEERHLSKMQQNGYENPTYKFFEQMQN

In the case of `NC(=O)c1ccc(N2CCN(c3nc(-c4cccc(O)c4)cs3)CC2)c(Nc2nc(-c3cccc(O)c3)cs2)c1`, the Activity (CHO [1]) is reported as “Toxic”, the inhibition [2] is reported as 63% and the Activity (CHO [3]) is reported as “Non-toxic”. For the same compound, the inhibition [4] was “inactive”, the Activity [5] was 40% and the inhibition [6] was “Dose-dependent effect”. For the same compound, the inhibition [7] was “Dose-dependent effect”, the Activity (CHO [8]) was “Non-toxic” and the inhibition [9] was “inactive”. The inhibition [10] was 54%, the inhibition [11] was “Dose-dependent effect” and the concentration at 10 min [12] was 40 ng/mL. For the same compound, the half-life [13] was 6.7 min, the inhibition [14] was “Active” and the inhibition [15] was “Dose-dependent effect”. The inhibition in vivo at 0.5 mg/kg (Mus musculus) was 39%, the inhibition [16] was 31% and the Activity (CHO [17]) was “Toxic”. For the same compound, the inhibition (N2a) was “Active”, the inhibition [18] was 20% and the inhibition [19] was 21%. It also gave an Activity [20] of 80%.
